Source: PubChem BioAssay (several laboratories)
Sampled rows, rich in hits. Any-hit rate of the full collection: about 1.7%.
IDE cell activ: activators of human insulin-degrading enzyme in cells | P14735 | HEK cells, FAbeta-B cleavage, fluorescence polarization; 0% vehicle, 100% cell-free pure enzyme wells | activation, % at 5.96 µM | 0.073% of 340,000 active | AID 493087;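 active = activation above the mean of all tested compounds plus 3 SD, set per screening campaign, cut at about 17% in these data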
TPT1 inh: inhibitors of Candida albicans tRNA 2'-phosphotransferase TPT1; recombinant caTPT1, FP RNA substrate dephosphorylation; inhibition, % at 5 µM; 0.81% of 300,000 active; AID 1962;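 active = inhibition above the mean of all tested compounds plus 3 SD, set per screening campaign, cut at about 24% in these data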;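 note: plate controls were DMSO alone for no effect and ferristatin control at 100 nM for full effect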
HNF4A DNA FP: change in binding of human HNF4 alpha to DNA | 0.3% of 360,000 active | HNF4a-FITC DNA binding, fluorescence polarization, 1 h | P41235 | activity change, % at 10 µM | AID 1224865; in the data active = activity change above about 30%, passing the limit was not always enough
CSN deneddyl inh: CSN deneddylation inhibition | Purified CSN, SCF-Nedd8-OG deneddylation, fluorescence polarization | inhibition, % at 12.5 µM | 0.38% of 360,000 active | AID 651999;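 active = pattern-corrected inhibition above about 35%, with an unprinted fluorescence ratio check between 0.5 and 1.5, limit read from the data, passing the limit was not always enough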;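 note: 0% = enzyme with substrate and 100% = substrate without enzyme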
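Test system: purified human Csn5 enzyme expressed in HEK293T cells. Amount: 0.24 nM enzyme. Reagent: SCFSkp2-Nedd8OG substrate at 10 nM final. Schedule: 90 min incubation of compound, enzyme and substrate at room temperature. Detection: fluorescence polarization. Read-out: % inhibition of substrate cleavage by Csn5.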
IDE cell inh: cellular human IDE inhibition | P14735 | HEK cells, FAbetaB cleavage, fluorescence polarization | AID 434962 | 0.41% of 320,000 active | inhibition, % at 5.59 µM;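 active = percent inhibition above the average of all tested compounds plus 3 SD, set per screening campaign, cut at about 16% in these data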;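 note: IDE supplied by intact live HEK cells; FP after avidin binding of uncleaved biotin substrate so inhibition keeps polarization high; 0% = DMSO wells and 100% = 60 µM reference IDE inhibitor Ii1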
Rpn11 inh: Rpn11 (human) deubiquitinase inhibition; human 26S proteasome, Ub4-pepOG fluorescence polarization; 20S core pre-blocked with epoxomicin; inhibition, % at 20 µM; 0.59% of 360,000 active; AID 588493; O00487;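 active = inhibition at 20 µM, scaled to each plate's controls, above about 33%, limit read from the data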
Rpn11 inh conf: confirmation of human proteasome Rpn11 inhibitors; shares compounds with Rpn11 inh; purified human 26S proteasome, Ub4-pepOG fluorescence polarization; proteasome pretreated with epoxomicin; inhibition, % at 20 µM; 29% of 1,900 active
MMP-2 counter: MMP-2 (human) inhibition counter-screen; recombinant MMP-2, FRET peptide cleavage fluorescence; AID 602330; inhibition, % at 20 µM; shares compounds with Rpn11 inh; 4% of 1,900 active;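 note: human MMP-2 activated beforehand with APMA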
Thrombin FP: thrombin (bovine) inhibition counter-screen. shares compounds with Rpn11 inh. bovine thrombin cleavage of Ub4-pepOG, fluorescence polarization. inhibition, % at 20 µM. 13% of 1,900 active;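 active = mean inhibition at least 40% at 20 µM, or signal 3 deviations below plate average, so some actives read negative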;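 note: plate controls were thrombin with DMSO for no effect and buffer wells lacking thrombin for full effect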
Target sequence (P00735 whole entry, looked up): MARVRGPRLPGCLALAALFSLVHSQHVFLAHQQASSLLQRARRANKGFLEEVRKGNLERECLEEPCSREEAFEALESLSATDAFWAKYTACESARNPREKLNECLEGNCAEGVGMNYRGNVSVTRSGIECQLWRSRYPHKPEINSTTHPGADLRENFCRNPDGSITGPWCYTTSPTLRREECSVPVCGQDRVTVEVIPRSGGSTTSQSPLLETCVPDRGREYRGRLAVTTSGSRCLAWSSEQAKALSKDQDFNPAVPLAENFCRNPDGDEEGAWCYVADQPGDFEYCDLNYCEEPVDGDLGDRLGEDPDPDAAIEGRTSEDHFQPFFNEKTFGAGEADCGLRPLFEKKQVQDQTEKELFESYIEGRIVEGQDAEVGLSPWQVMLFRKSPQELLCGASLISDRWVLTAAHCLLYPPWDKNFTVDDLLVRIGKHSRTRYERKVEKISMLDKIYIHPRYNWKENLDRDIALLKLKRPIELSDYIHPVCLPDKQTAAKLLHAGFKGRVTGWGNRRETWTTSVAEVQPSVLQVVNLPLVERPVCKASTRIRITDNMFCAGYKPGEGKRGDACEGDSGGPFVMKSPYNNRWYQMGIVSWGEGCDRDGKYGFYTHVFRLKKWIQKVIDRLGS
An asterisk follows results filed as active; . = no result given. Cut-off read from the data, not from the text of the source, unless noted: active = inhibition above about 40%; inactive = the rest.

SMILES | IDE cell activ | TPT1 inh | HNF4A DNA FP | CSN deneddyl inh | IDE cell inh | Rpn11 inh | Rpn11 inh conf | MMP-2 counter | Thrombin FP
Cn1ccc2cc(NC(=O)Nc3cccnc3)ccc21 | 3.3 | -2.5 | -1.2 | 9.8 | 2.6 | 66.1* | 8.1 | -21.1 | -1.9
O=C(C[C@H]1C[C@H](C(=O)N2CCOCC2)[C@@]2(CCC3CCCC3)c3[nH]c4cc(-c5ccco5)ccc4c3CCN2C1=O)NCCC1=CCCCC1 | 5.8 | . | 9.4 | 7.5 | . | 38.0* | 2.1 | -24.4 | -6.4
COc1cccc(NC(=O)c2ccccc2)c1 | 4.3 | 2.3 | 0.3 | -0.8 | 0.0 | -1.3 | . | . | .
Cc1cc(C)c2c(c1)NC(C(=O)O)C1CC=CC21 (stereo not given) | 2.8 | 16.5 | -40.0 | 28.4 | 0.3 | -20.4 | . | . | .
CC(C(=O)N1CCc2ccccc21)n1cnc2c1c(=O)n(C)c(=O)n2C (stereo not given) | 2.2 | . | -1.2 | -6.2 | 3.2 | -8.9 | . | . | .
CC1(C(=O)NCCc2c[nH]c3ccccc23)CCN1Cc1csc2ccccc12 (stereo not given) | . | . | 0.7 | 0.8 | . | 1.9 | . | . | .
CC(=O)c1ccccc1NC(=O)CCCNC(=O)c1ccc(Cl)cc1 | 3.5 | 5.2 | -2.3 | 3.4 | -0.9 | -5.1 | . | . | .
O=c1nc2s/c(=C\c3ccco3)c(=O)n2nc1Cc1ccc(F)cc1 | 8.6 | 3.2 | -0.9 | 0.5 | -3.3 | -5.4 | . | . | .
Cc1nn2c(N3CCCC3)c3c(nc2c1-c1ccccc1)CCC3 | . | 3.6 | -3.2 | 2.2 | -3.6 | 110.4* | 27.5 | -8.8 | 5.5
CCN(CC)c1ccc(N)cc1 | 2.8 | . | 46.8* | 15.3 | -2.5 | 98.2* | 41.6* | -8.0 | 26.2
O=C(Nc1nc(-c2ccc(F)c(F)c2)cs1)Nc1ccc(F)cc1F | 1.9 | 0.9 | 10.1 | 1.8 | -1.9 | 56.5* | 78.8* | -36.9 | -13.1
CCOc1ccc(NC(=O)CN(C)C(=O)c2cccnc2Sc2ccc(C)c(C)c2)cc1OCC | 2.2 | -0.2 | 2.6 | 0.2 | 2.0 | -0.1 | . | . | .
Cc1nc(NC(=O)c2ccccc2)sc1-c1csc(NCCc2ccccc2)n1 | 3.0 | -0.3 | 27.4 | 40.2* | 5.2 | 43.7* | -3.7 | 6.6 | -15.5
CCCCN=C1NN=C(c2cc3ccccc3o2)CS1 | 1.7 | 18.7 | 17.2 | 7.8 | 0.0 | 46.5* | 6.8 | 35.9 | -12.9
COc1ccc(OC)c(/C=N/NC(=O)CSc2cc(C)nc3c(OC)cccc23)c1 | . | -4.4 | 4.2 | -5.0 | 4.8 | 56.0* | 17.2 | -8.1 | -8.9
NC(=O)c1cc2ccccc2o/c1=N/NC(=O)c1cccs1 | -1.6 | 2.1 | -5.8 | -3.9 | 3.3 | -2.0 | . | . | .
c1ccc(CNc2nc(-c3cccnc3)nc3ccccc23)cc1 | -4.8 | . | 4.0 | -0.4 | . | -9.1 | . | . | .
O=C(NC1(N2CCOCC2)CC1)c1ccc(Cl)cc1 | 2.0 | 2.8 | 4.5 | -0.1 | -0.8 | 3.4 | . | . | .
C#CCOCCOCCOCCNc1nc(N2CCN(C(=O)[C@H]([C@@H](C)CC)n3cc([C@@H](N)Cc4ccc(O)cc4)nn3)CC2)nc(N2CCN(C(=O)[C@H](Cc3ccc(O)cc3)n3cc([C@@H](N)C(C)CC)nn3)CC2)n1 (stereo not given in full) | -2.4 | -2.5 | 4.2 | 0.0 | -0.4 | 5.8 | . | . | .
CCCCCCCCCCOC(=O)Cn1c(COc2cccc(C)c2)[n+](C)c2ccccc21 | 15.5 | 3.6 | 3.5 | 2.7 | -10.5 | 40.4* | 8.7 | -3.0 | -32.6
COC(=O)[C@@]12C[C@@H](CC(=O)NCCCN3CCCC3=O)C(=O)N(CCc3ccc(OC)c(OC)c3)C1=CCC(C)(C)C2 | . | . | 1.4 | 1.1 | . | . | . | . | .
COc1ccc(C2SCC(=O)N2c2c(C)n(C)n(-c3ccccc3)c2=O)cc1OC (stereo not given) | 0.5 | -0.5 | 0.4 | -8.7 | 0.6 | 31.1* | -2.3 | -28.7 | 1.3
N#CC1=C(N)Oc2cc(N)ccc2C1c1cc(Br)cs1 (stereo not given) | -6.7 | . | 17.1 | 19.8 | . | 72.9* | 1.2 | 17.8 | 27.2
